What was measured:
hOAT1 = target: T1, hOAT1 (Homo sapiens, UniProt Q4U2R8); assay: Inhibition of 14C-PAH uptake in MDCK-hOAT1 cells; type: in vitro ADME; settings: for inhibition of the activity of hOAT1: 100 μmol/L IPT, ISP, 100 μg/mL AD extract, substrate 14C-PAH
T1 sequence (Q4U2R8 1-563): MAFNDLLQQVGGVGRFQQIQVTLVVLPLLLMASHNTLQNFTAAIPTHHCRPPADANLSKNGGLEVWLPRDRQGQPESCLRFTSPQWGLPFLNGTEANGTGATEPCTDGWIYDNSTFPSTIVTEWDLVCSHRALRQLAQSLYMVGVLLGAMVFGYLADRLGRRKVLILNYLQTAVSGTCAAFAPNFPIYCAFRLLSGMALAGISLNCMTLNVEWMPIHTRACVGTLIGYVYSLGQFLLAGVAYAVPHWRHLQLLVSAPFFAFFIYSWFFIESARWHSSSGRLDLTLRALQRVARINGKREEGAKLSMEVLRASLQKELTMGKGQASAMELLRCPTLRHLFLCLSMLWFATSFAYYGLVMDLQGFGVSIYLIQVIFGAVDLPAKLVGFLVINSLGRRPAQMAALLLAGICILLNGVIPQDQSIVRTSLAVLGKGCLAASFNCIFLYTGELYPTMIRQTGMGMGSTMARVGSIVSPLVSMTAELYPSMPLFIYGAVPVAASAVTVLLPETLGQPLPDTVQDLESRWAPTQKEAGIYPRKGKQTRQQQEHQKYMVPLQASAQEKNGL
In short: (§1)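 Test compounds were made as DMSO stocks (20 mmol/L, or 10 mg/mL for extract) and diluted in PBS to a final DMSO below 0.5%. Cells were exposed at 37 °C to probe plus or minus test compound. The probe was 5 μmol/L ¹⁴C-PAH for 5 min (hOAT1) or 50 nmol/L ³H-estrone sulfate for 2 min (hOAT3, hOATP2B1). Screens used 100 μmol/L (extract 100 mg/L); IC50 came from varied concentrations. Cells were then given three cold DPBS washes, lysed in 0.1 mol/L NaOH and read by scintillation counting. Data are mean ± SD, n = 3.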

mOatp1a1 = assay: qRT-PCR of mOatp1a1 mRNA in liver of treated mice; type: in vivo; settings: mice given 20 mg/kg TDE with 20 mg/kg IPT, ISP or 200 mg/kg AD extract, 4 h
mice liver slices = assay: In vitro uptake of TDE in mice liver slices; type: in vitro ADME, Kunming mice; settings: mice liver slices, TDE 10 μmol/L
In short: (§2)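 Kunming mice (20–25 g, fasted 12 h) were anaesthetised with urethane, and kidney or liver was decapsulated into ice-cold oxygenated buffer at pH 7.5. Slices of about 30 mg were preincubated 5 min under carbogen at 4 or 37 °C. They were then incubated with 10 μmol/L test compound for 5, 10 or 30 min, with or without reference OAT1/OAT3 or OATP inhibitors or co-ingredients. Slices were then washed, blotted, weighed and homogenised, then extracted with methanol and an internal standard for HPLC–MS.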

[1] = Tissue distribution of TDE in mice; settings: oral 20 mg/kg TDE with 20 mg/kg IPT, 20 mg/kg ISP or 200 mg/kg AD extract, 1, 2 and 4 h; for accumulation of TDE in kidney vs TDE alone / accumulation of TDE in liver vs TDE alone: P < 0.05
hOATP1B1 = target: T2, hOATP1B1 (Homo sapiens, UniProt Q9Y6L6); assay: Cellular uptake and kinetics in HEK293-hOATP1B1 vs Mock cells; type: in vitro ADME; settings: 100 μmol/L
T2 sequence (Q9Y6L6 1-691): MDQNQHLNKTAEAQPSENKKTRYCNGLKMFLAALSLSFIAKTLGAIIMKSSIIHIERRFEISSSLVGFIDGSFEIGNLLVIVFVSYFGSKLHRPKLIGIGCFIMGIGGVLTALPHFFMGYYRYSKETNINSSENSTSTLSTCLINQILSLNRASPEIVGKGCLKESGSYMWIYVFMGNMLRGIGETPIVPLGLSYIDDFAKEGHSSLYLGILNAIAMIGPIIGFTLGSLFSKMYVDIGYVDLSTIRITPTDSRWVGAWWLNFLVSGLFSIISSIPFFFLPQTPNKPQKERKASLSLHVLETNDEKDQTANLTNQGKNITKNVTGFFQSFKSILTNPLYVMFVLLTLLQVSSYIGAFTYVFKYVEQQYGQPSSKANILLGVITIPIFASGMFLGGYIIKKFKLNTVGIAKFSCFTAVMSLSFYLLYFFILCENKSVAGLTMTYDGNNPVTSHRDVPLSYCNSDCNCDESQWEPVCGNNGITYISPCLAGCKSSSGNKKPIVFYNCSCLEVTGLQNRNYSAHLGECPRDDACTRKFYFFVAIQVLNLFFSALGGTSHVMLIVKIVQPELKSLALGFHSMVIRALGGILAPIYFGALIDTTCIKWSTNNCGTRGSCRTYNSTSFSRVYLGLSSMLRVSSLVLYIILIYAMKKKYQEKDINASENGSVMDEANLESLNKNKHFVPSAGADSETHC

mOatp1a4 = assay: qRT-PCR of mOatp1a4 mRNA in liver of treated mice; type: in vivo; settings: mice given 20 mg/kg TDE with 20 mg/kg IPT, ISP or 200 mg/kg AD extract, 4 h
mice kidney slices = assay: In vitro uptake of TDE in mice kidney slices; type: in vitro ADME, Kunming mice; settings: TDE 10 μmol/L
In short: as §2

hOATP2B1 [2] = target: T3, hOATP2B1 (Homo sapiens, UniProt O94956); assay: Inhibition of 3H-ES uptake in HEK293-hOATP2B1 cells; type: in vitro ADME; settings: 100 μmol/L IPT, ISP; substrate 3H-ES
T3 sequence (O94956 1-709): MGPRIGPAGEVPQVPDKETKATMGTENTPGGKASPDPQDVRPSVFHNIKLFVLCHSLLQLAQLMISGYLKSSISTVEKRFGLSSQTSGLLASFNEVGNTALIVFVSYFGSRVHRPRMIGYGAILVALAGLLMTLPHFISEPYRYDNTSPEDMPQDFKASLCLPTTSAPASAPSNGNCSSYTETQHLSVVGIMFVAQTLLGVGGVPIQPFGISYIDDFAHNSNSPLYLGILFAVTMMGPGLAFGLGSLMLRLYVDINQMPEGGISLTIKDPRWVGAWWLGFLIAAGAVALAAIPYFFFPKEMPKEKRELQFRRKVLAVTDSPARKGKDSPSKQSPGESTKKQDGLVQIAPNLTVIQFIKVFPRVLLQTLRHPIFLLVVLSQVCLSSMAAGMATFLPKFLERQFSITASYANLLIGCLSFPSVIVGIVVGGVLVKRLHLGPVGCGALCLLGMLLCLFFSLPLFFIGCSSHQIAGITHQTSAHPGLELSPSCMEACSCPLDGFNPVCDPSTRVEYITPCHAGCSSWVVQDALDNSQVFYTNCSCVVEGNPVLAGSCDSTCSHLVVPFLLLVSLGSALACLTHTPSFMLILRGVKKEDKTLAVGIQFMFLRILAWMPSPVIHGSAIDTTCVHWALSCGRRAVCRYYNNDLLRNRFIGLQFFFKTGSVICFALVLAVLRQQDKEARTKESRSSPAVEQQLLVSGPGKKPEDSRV
In short: as §1

hOATP2B1 [3] = target: T3, hOATP2B1; assay: Cellular uptake in HEK293-hOATP2B1 vs Mock cells; type: in vitro ADME; settings: 100 μmol/L, substrate if >2-fold of wild type

SMILES	IC50 (hOAT1) [µM]	inhibition of the activity of hOAT1 (hOAT1)	mRNA level of mOatp1a1 decreased to, compared to TDE alone (mOatp1a1) [%]	effect on the uptake of TDE in liver slices (mice liver slices)	concentration of TDE in blood vs TDE alone [1]	concentration of TDE in brain vs TDE alone [1]	accumulation of TDE in kidney vs TDE alone [1]	accumulation of TDE in liver vs TDE alone [1]	accumulation in hOATP1B1-overexpressed cell lines compared to wild type (hOATP1B1)	mRNA level of mOatp1a4 decreased to, compared to TDE alone (mOatp1a4) [%]	effect on the uptake of TDE in kidney slices (mice kidney slices)	inhibition to hOATP2B1 (hOATP2B1 [2])	accumulation in HEK293-hOATP2B1 vs HEK293 wild type (hOATP2B1 [3])
CC(C)=CCOc1c2occc2cc2ccc(=O)oc12 [IPT, imperatorin]	31.7	significantly inhibited	22	significant inhibition	significantly enhanced	significantly enhanced	significantly decreased	significantly decreased	could largely accumulate	36	significant inhibition	weak or no inhibition	less than 2 fold
CC(C)=CCOc1c2ccoc2cc2oc(=O)ccc12 [ISP, isoimperatorin]	26.8	significantly inhibited	37	significant inhibition	significantly enhanced	significantly enhanced	significantly decreased	significantly decreased	could largely accumulate	61	significant inhibition	weak or no inhibition	less than 2 fold

Reference: article PMC7564327 (Acta Pharmaceutica Sinica. B, 2020)
